Our source for the IC50, EC50 and Ratio IC50 values is ChEMBL document CHEMBL1139742, “3-(Indol-2-yl)indazoles as Chek1 kinase inhibitors: Optimization of potency and selectivity via substitution at C6” (Bioorg Med Chem Lett, 2006).

The structures appear in SMILES notation. Where only a bound is given, the exact number is not on record here.

The target in assay [1] is T1, Serine/threonine-protein kinase Chk1 (Homo sapiens, UniProt O14757).
T1 sequence (O14757 whole entry): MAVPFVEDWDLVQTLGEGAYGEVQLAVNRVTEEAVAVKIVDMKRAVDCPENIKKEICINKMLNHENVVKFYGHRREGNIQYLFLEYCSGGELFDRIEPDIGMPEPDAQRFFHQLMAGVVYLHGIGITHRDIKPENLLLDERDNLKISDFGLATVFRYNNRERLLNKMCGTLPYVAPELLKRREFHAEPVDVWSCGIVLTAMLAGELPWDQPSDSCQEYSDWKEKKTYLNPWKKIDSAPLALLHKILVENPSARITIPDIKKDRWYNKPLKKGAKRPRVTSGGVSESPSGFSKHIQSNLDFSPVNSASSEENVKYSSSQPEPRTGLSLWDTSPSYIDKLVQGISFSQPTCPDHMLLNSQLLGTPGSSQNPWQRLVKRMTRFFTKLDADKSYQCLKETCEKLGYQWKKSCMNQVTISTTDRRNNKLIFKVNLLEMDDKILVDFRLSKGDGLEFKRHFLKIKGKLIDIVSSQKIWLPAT
The assay is described as follows: Inhibition of Chek1.

For the next assay, the system named is NCI-H1299. The assay is described as follows: Release of NCI-H1299 cells from DNA damage-induced cell cycle arrest by CEA. It is filed as functional, cell-based. To be noted: Homo sapiens. In a few lines: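 NCI-H1299 lung carcinoma cells were arrested by 16 h camptothecin treatment, then exposed to inhibitor for a further 8 h. Escape into mitosis was read as mitosis-specific nucleolin phosphorylation in an antibody-coated bead-based assay. EC50 came from a 10-point half-log dilution series, averaged over tetraplicate determinations.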

Assay [2] concerns the target Cyclin-dependent kinase 7 (Homo sapiens, UniProt P50613). The assay can be described thus: Inhibition of Cdk7.
Another assay is filed under the species Homo sapiens. The assay is described as follows: Selectivity for Chek1 over Cdk7.
Assay [3] has as its target T1, Serine/threonine-protein kinase Chk1. The assay can be described thus: Inhibition of autophosphorylation of Chek1 in NCI-H1299 cells. It is filed as functional, cell-based. Summed up:
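Cyto-blot of Chek1 autophosphorylation with phospho-S296 Chek1 antibody in NCI-H1299 lung carcinoma cells. Cells incubated with inhibitor 2 h, then camptothecin added for a further 4 h. Cellular assay ATP 2.0 mM. 10-point, 3-fold dilution series. IC50 averaged over triplicate determinations.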

Chain of Cyclin-dependent kinase 7 (P50613 whole entry): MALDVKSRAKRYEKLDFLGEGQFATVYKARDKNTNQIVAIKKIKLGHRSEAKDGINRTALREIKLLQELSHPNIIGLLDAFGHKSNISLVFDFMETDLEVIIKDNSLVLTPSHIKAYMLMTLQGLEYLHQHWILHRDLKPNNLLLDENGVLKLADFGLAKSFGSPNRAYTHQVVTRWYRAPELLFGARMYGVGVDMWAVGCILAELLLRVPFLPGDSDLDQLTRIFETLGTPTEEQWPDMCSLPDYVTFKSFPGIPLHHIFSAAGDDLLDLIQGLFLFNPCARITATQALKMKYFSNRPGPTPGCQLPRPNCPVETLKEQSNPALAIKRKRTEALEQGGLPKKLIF

Take `c1csc(-c2ccc3c(-c4cc5cc(CN6CCCCC6)ccc5[nH]4)n[nH]c3c2)n1`: the concentration for half-maximal inhibition (IC50) in assay [1] stood at 48 nM; in assay [2] it was 4000 nM. For the same compound, the half-maximal effective concentration (EC50) with NCI-H1299 was 2000 nM. Also, in the assay listed under Homo sapiens, the Ratio IC50 was found to be 83.
Take `c1cnn(-c2ccc3c(-c4cc5cc(CN6CCCCC6)ccc5[nH]4)n[nH]c3c2)n1`: the IC50 in assay [1] amounted to 34 nM; in assay [2] it was 480 nM. A half-maximal response in the assay on NCI-H1299 (EC50) required 4500 nM. Also, the Ratio IC50 in the assay listed under Homo sapiens was 14.
On to `Cn1cc(-c2ccc3c(-c4cc5cc(CN6CCOCC6)ccc5[nH]4)n[nH]c3c2)cn1`, for which the half-inhibitory concentration (IC50) in assay [1] is 530 nM.
Regarding `CNC(=O)c1ccc2c(-c3cc4cc(CN5CCOCC5)ccc4[nH]3)n[nH]c2c1`, the concentration for half-maximal inhibition (IC50) turned out to be 13 nM in assay [1] and 4900 nM in assay [2]. In the assay on NCI-H1299, this compound gave an EC50 of 650 nM.
`c1cc(-c2ccc3c(-c4cc5cc(CN6CCOCC6)ccc5[nH]4)n[nH]c3c2)[nH]n1`: the IC50 in assay [1] was determined as 59 nM; in assay [2], 34 nM. For the same compound, in the assay on NCI-H1299, the EC50 is greater than 50000 nM. Also, the Ratio IC50 in the assay listed under Homo sapiens came to 0.58.
The corresponding values for `c1cnn(-c2ccc3c(-c4cc5cc(CN6CCCCC6)ccc5[nH]4)n[nH]c3c2)c1` are 110 nM, 2300 nM, greater than 10000 nM and 22.
On to `c1cn(-c2ccc3c(-c4cc5cc(CN6CCCCC6)ccc5[nH]4)n[nH]c3c2)nn1`, for which the IC50 in assay [1] turned out to be 2.6 nM; in assay [2], 57 nM. In the assay with NCI-H1299, this compound returned a half-maximal effective concentration (EC50) of 350 nM. In addition, in the assay filed under Homo sapiens, the Ratio IC50 worked out at 22.
In the case of `CC(=O)N1CCN(Cc2ccc3[nH]c(-c4n[nH]c5cc(C#N)ccc45)cc3c2)CC1`, the IC50 was 17 nM in assay [1], 1000 nM in assay [3], greater than 10000 nM with NCI-H1299 and 39 nM in assay [2].
In the case of `OCc1nn[nH]c1-c1ccc2c(-c3cc4cc(CN5CCC(F)CC5)ccc4[nH]3)n[nH]c2c1`, the results for the IC50 in assay [1] and in assay [2] were 0.3 nM and 180 nM, respectively. Besides, the EC50 with NCI-H1299 was found to be 340 nM.
Regarding `COc1cc(-c2ccc3c(-c4cc5cc(CN6CCCCC6)ccc5[nH]4)n[nH]c3c2)ccc1O`, the values for the 50% inhibitory concentration (IC50) in assay [1] and in assay [2] were 0.25 nM and 310 nM, respectively. For the same compound, the EC50 with NCI-H1299 amounted to 92 nM.
On to `NC(=O)c1ccc2c(-c3cc4cc(CN5CCOCC5)ccc4[nH]3)n[nH]c2c1`, for which the IC50 stood at 12 nM in assay [1] and 1300 nM in assay [2]. This compound came in with an EC50 with NCI-H1299 of 980 nM.
Consider `c1ccc(-c2ccc3c(-c4cc5cc(CN6CCCCC6)ccc5[nH]4)n[nH]c3c2)cc1`, for which the results for the half-inhibitory concentration (IC50) in assay [1] and in assay [2] were 45 nM and 7000 nM, respectively. For the same compound, in the assay on NCI-H1299, a half-maximal effect (EC50) was put at 5000 nM. The Ratio IC50 in the assay filed under Homo sapiens stood at 160.
As for `COC(=O)c1ccc2c(-c3cc4cc(CN5CCOCC5)ccc4[nH]3)n[nH]c2c1`, the IC50 in assay [1] stood at 62 nM; in assay [2], 6500 nM. In addition, the EC50 in the assay on NCI-H1299 is 1930 nM.
In assay [1], `CC(=O)N1CCN(Cc2ccc3[nH]c(-c4n[nH]c5cc(Cl)ccc45)cc3c2)CC1` registered an IC50 of 120 nM.
Regarding `NCc1nn[nH]c1-c1ccc2c(-c3cc4cc(CN5CCC(F)CC5)ccc4[nH]3)n[nH]c2c1`, the IC50 in assay [1] turned out to be 0.11 nM; in assay [2], 300 nM. Besides, the EC50 in the assay with NCI-H1299 is 610 nM.
With `CC(=O)N1CCN(Cc2ccc3[nH]c(-c4n[nH]c5ccccc45)cc3c2)CC1`, the IC50 in assay [1] was determined as 640 nM.
Take `CN(C)C(=O)c1ccc2c(-c3cc4cc(CN5CCOCC5)ccc4[nH]3)n[nH]c2c1`: the figures for the IC50 in assay [1] and in assay [2] were 80 nM and greater than 100000 nM, respectively. For the same compound, the EC50 with NCI-H1299 worked out at 4000 nM.
For `c1cc2[nH]c(-c3n[nH]c4cc(-c5cn[nH]c5)ccc34)cc2cc1CN1CCOCC1`, the IC50 in assay [1] was 10 nM; in assay [2] it was 25 nM. The compound also came in with an EC50 in the assay on NCI-H1299 greater than 50000 nM.
Consider `OCc1n[nH]nc1-c1ccc2c(-c3cc4cc(CN5CCCCC5)ccc4[nH]3)n[nH]c2c1`, for which the midpoint of the response with NCI-H1299, the EC50, lay at 690 nM. Also, in assay [2], the IC50 came to 56 nM. The Ratio IC50 in the assay listed under Homo sapiens is 190.
As to `c1cc2[nH]c(-c3n[nH]c4cc(-c5cnsc5)ccc34)cc2cc1CN1CCCCC1`, the IC50 in assay [1] is 12 nM; in assay [2], 18 nM. Besides, the EC50 with NCI-H1299 was greater than 10000 nM. For the same compound, in the assay listed under Homo sapiens, the Ratio IC50 came out at 1.5.
As to `c1ccc2[nH]c(-c3n[nH]c4cc(-c5nnn[nH]5)ccc34)cc2c1`, the IC50 in assay [1] is 27 nM; in assay [3], greater than 10000 nM; in the assay on NCI-H1299, greater than 10000 nM.
As for `Cc1cnnn1-c1ccc2c(-c3cc4cc(CN5CCCCC5)ccc4[nH]3)n[nH]c2c1`, the IC50 in assay [1] worked out at 30 nM; in assay [2], 420 nM. This compound also gave an EC50 in the assay on NCI-H1299 of 1400 nM. In addition, the Ratio IC50 in the assay listed under Homo sapiens turned out to be 14.
Turning to `CC(=O)N1CCN(Cc2ccc3[nH]c(-c4n[nH]c5cc(-c6nnn[nH]6)ccc45)cc3c2)CC1`, the figures for the IC50 (in assay [1]; in assay [3]; in the assay on NCI-H1299) were 2.3 nM, greater than 10000 nM and greater than 10000 nM, respectively.
`N#Cc1ccc2c(-c3cc4cc(CN5CCOCC5)ccc4[nH]3)n[nH]c2c1`: in assay [1], half-maximal inhibition (IC50) required 30 nM. For the same compound, the EC50 in the assay on NCI-H1299 is greater than 50000 nM.
